Reference: ChEMBL document CHEMBL1157054, “Design, synthesis and biological evaluation of indane-2-arylhydrazinylmethylene-1,3-diones and indol-2-aryldiazenylmethylene-3-ones as beta-amyloid aggregation inhibitors” (Eur J Med Chem, 2010)
The source made the active and inactive calls. No cut-off for these calls is given here.

What was measured:
[1] = Inhibition of amyloid beta (1 to 40) aggregation assessed as inhibition of fibril formation by thioflavin T fluorescent dye assay
Outline: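 ThT fluorimetric assay on HFIP-pretreated Aβ1-40, 30 µM in PBS pH 7.4 containing 2% HFIP and 10% DMSO, incubated 2 h at 25 °C. Fluorescence read after mixing with 25 µM ThT (phosphate pH 6.0), ex 440/em 485 nm, blank-corrected vs inhibitor-free aggregation. IC50 from 5-7 concentrations tested in triplicate, three independent experiments.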

[2] = Inhibition of amyloid beta (1 to 40) aggregation assessed as inhibition of fibril formation at 100 uM by thioflavin T fluorescent dye assay
Outline: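 Aβ1-40 (HFIP-treated, lyophilized) at 30 µM in PBS (0.01 M, NaCl 0.1 M, pH 7.4) with 2% HFIP and 10% DMSO, test compound 100 µM; triplicate incubations, 2 h at 25 °C. Sample mixed with 25 µM ThT in 0.025 M phosphate pH 6.0; fluorescence ex 440/em 485 nm. Percent inhibition = 100 − [(Fi − Fb)/F0]×100, blank-corrected against free Aβ aggregation.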

[3] = Inhibition of amyloid beta (1 to 40) aggregation assessed as inhibition of protofibril formation after 3 days
Outline: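 Aβ1-40 (30 µM) with compound at 50 µM in 0.217 M phosphate buffer pH 8.0, 10% ethanol, incubated at 37 °C up to 7 days; aliquots taken at time points, applied to carbon-coated grids, negatively stained with 2% uranyl acetate, imaged by TEM at 60 kV, 60,000-fold magnification; qualitative fibril/protofibril assessment.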

IC50 [1]	inhibition [2]	Compound	further results
35 µM	–	O=C1C(=C/N=N/c2ccccc2)Nc2ccc(Br)cc21	–
18 µM	–	CC(C)c1ccc(NNC=C2C(=O)c3ccccc3C2=O)cc1	–
–	44%	O=C1CCC(=O)C1=CNNc1ccc(Cl)cc1	–
23 µM	–	COc1ccc2[nH]cc(/C=N\Nc3ccc(Cl)cc3)c2c1	–
–	23%	O=C1C(=C/N=N/c2ccc(Cl)c(Cl)c2)Nc2ccc(Br)cc21	–
–	44%	Cc1ccc(NNC=C2C(=O)c3ccccc3C2=O)cc1	–
51 µM	–	Cc1ccc(/N=N/C=C2Nc3ccc(Br)cc3C2=O)cc1	–
3.6 µM	–	Cc1ccc(/N=N/C=C2Nc3ccccc3C2=O)cc1	–
–	49%	O=C1C(=CNNc2ccccc2)C(=O)c2ccccc21	–
18 µM	–	O=C1C(=CNNc2cccc(Cl)c2)C(=O)c2ccccc21	–
23 µM	–	CC(C)c1ccc(/N=N/C=C2Nc3ccc(Br)cc3C2=O)cc1	–
8.8 µM	–	O=C1C(=C/N=N/c2ccccc2)Nc2ccccc21	–
1.4 µM	–	CC(C)c1ccc(/N=N/C=C2Nc3ccccc3C2=O)cc1	inhibition [3]: Active
–	33%	O=C1C(=C/N=N/c2ccc(Cl)cc2)Nc2ccccc21	–
13 µM	–	O=C1C(=C/N=N/c2ccccc2Cl)Nc2ccccc21	–
32 µM	–	O=C1C(=CNNc2ccccc2Cl)C(=O)c2ccccc21	–
4.4 µM	–	O=C1C(=C/N=N/c2cccc(Cl)c2)Nc2ccc(Br)cc21	–
2.5 µM	–	O=C1C(=C/N=N/c2cccc(Cl)c2)Nc2ccccc21	–
–	20%	O=C1C(=C/N=N/c2ccc(Cl)cc2)Nc2ccc(Br)cc21	–
23 µM	–	O=C1C(=CNNc2ccc(Cl)cc2)C(=O)c2ccccc21	–
7.8 µM	–	O=C1C(=C/N=N/c2ccccc2Cl)Nc2ccc(Br)cc21	–
–	38%	O=c1c(=NNc2ccc(Cl)cc2)c(=O)c2ccccc12	–

Compound	IC50 [1]	inhibition [2]	further results
O=c1c(O)c(-c2ccc(O)c(O)c2)oc2cc(O)cc(O)c12 [QUERCETIN]	0.8 µM	–	–
